# Laboratory results as given in PMC2275130 (Nucleic Acids Research, 2008).
# Key:
# Assay type in all cases: biochemical
# HCV NS5BCΔ21 [1] = target: T1, HCV NS5BCΔ21 (Hepatitis C virus genotype 1b, UniProt P26663); assay: Gel-based incorporation assay; conditions: highest concentration of wedelolactone (lane 5, 100 μM), poly rA/U12, 20 min
# In short: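 Stopped with 25 mM EDTA/0.5% SDS, then phenol-chloroform extracted and ethanol precipitated. Products were heated 90°C for 5 min, run on denaturing 6% polyacrylamide/7 M urea gel and imaged by phosphorimager.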
# HCV NS5BCΔ21 [2] = target: T1, HCV NS5BCΔ21; assay: Determination of Ki and mode of inhibition; conditions: towards template/primer (poly rA/U12 varied), UTP fixed 25 μM
# In short: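 Aliquots were taken at defined times, quenched in 5% TCA/0.5 mM pyrophosphate, and counted by GF-B filter binding. Ki and mode came from Dixon and Cornish-Bowden plots. Each run was done at least twice; values average at least triplicates.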
# HCV NS5BCΔ21 [3] = target: T1, HCV NS5BCΔ21; assay: NS5B RdRp assay; conditions: NS5B inhibition (IC50 μM), poly rA/U12, 25 μM UTP, 0.5 mM MnCl2, 10% DMSO, 1 h at 30°C
# In short: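 NS5BCΔ21 (300–500 ng) and poly rA/U12 (0.5 μM) sat 5 min on ice before NTPs were added. Reactions ran 1 h at 30°C, then TCA quench and GF-B counting. IC50s were read from curves relative to DMSO control, from at least two independent runs.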
# [4] = target: Klenow fragment of E. coli DNA polymerase I (Escherichia coli, UniProt P00582); assay: Klenow polymerase counter screen; conditions: read-out: IC50 Klenow polymerase counter screen; poly rA/dT18, 10% DMSO
# In short: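 Exonuclease-deficient Klenow fragment from E. coli BL-21(DE3), purified by ammonium sulfate fractionation and Biorex-70, used at 10 nM. Ran 37°C for 20 min, TCA/pyrophosphate quench, GF-B filtration, scintillation counting.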
# HIV-1 RT = HIV-1 RT (Human immunodeficiency virus type 1 group M subtype B, UniProt P04585); assay: HIV-1 RT counter screen
# In short: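 His-tagged p66/p51 heterodimeric wild-type RT, Ni-NTA purified, used at 10 nM. Reactions ran 37°C for 20 min, were stopped with ice-cold 5% TCA/0.5 mM pyrophosphate, filtered on GF-B and scintillation counted.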
smiles,measurement,setting,value
"COc1cc(O)c2c(c1)oc(=O)c1c3cc(O)c(O)cc3oc21 [Wedelolactone, 7-methoxy-5,11,12-trihydroxy-coumestan]",extension product formation (gel),HCV NS5BCΔ21 [1],no detectable extension product
same,Ki,HCV NS5BCΔ21 [2]; Ki competitive,11.2 µM
same,Ki uncompetitive,HCV NS5BCΔ21 [2],43 µM
same,IC50,HCV NS5BCΔ21 [3],36.1 µM
same,IC50,[4],> 700 µM
same,IC50,HIV-1 RT,> 250 µM
